{"source": "the RNAGym collection of RNA variant scans (doi:10.1126/science.aae0568)", "parents": {"B1": {"name": "tRNA (parent)", "chain": "GUUCCGUUGGCGUAAUGGUAACGCGUCUCCCUCCUAAGGAGAAGACUGCGGGUUCGAGUCCCGUACGGAACG"}}, "note": "Variants at the floor of the assay were thinned out."}
{"variants_of": "B1", "experiment": "yeast fitness relative to wild type (ratio to wild type); higher = fitter; tRNA-Arg(CCU), competitive growth, 37 C, YPD", "how_it_was_run": "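Start and end populations of a pooled competition were compared by 100-nucleotide paired-end sequencing of gene amplicons. The Saccharomyces cerevisiae strains carried tRNA-Arg(CCU) gene variants at the native genomic locus, synthesised with a 3% per-site mutation rate at 69 sites, and competed in YPD at 37°C for 24 hours in six parallel replicates. Darwinian fitness relative to wild type was based on the change in genotype frequencies. Genotypes required ≥ 100 starting reads, and estimates < 0.5 were set to 0.5.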"}
{"variant": "G6A C30G", "yeast fitness": 0.711}
{"variant": "G6C A20G C61A", "yeast fitness": "≤ 0.5"}
{"variant": "G6A G17C U19C C29A A70G", "yeast fitness": "≤ 0.5"}
{"variant": "G6A U26A", "yeast fitness": 0.95}
{"variant": "G6A G12A U16C", "yeast fitness": 0.537}
{"variant": "G6A U13A A14G G41C", "yeast fitness": "≤ 0.5"}
{"variant": "G6A C11G A37C C60A A70G", "yeast fitness": "≤ 0.5"}
{"variant": "G6A C33A A37C", "yeast fitness": "≤ 0.5"}
{"variant": "G6C A15C G52C", "yeast fitness": "≤ 0.5"}
{"variant": "G6A U28G C60G", "yeast fitness": "≤ 0.5"}
{"variant": "G6A U7A", "yeast fitness": 0.749}
{"variant": "G6A C24U U32G A40U U64G", "yeast fitness": "≤ 0.5"}
{"variant": "G6A C29A G67C", "yeast fitness": "≤ 0.5"}
{"variant": "G6A G12A C34U G41A", "yeast fitness": 0.556}
{"variant": "G6A G17A C27U C33A A37C", "yeast fitness": "≤ 0.5"}
{"variant": "G6A G48A", "yeast fitness": 0.886}
{"variant": "G6A C11A A20G C62A", "yeast fitness": "≤ 0.5"}
{"variant": "G6A C24U C61G G68U", "yeast fitness": "≤ 0.5"}
{"variant": "G6A C27G G38C", "yeast fitness": "≤ 0.5"}
{"variant": "G6A C11A C24U", "yeast fitness": "≤ 0.5"}
{"variant": "G6A C24U U28A C60U", "yeast fitness": "≤ 0.5"}
{"variant": "G6A C33G C34G C61A G67U", "yeast fitness": "≤ 0.5"}
{"variant": "G6A C22G G25A U47A A70C", "yeast fitness": "≤ 0.5"}
{"variant": "G6A C11U C22G", "yeast fitness": 0.555}
{"variant": "G6A G38A U47A C60G", "yeast fitness": "≤ 0.5"}
{"variant": "G6A C31U G63A", "yeast fitness": 0.582}
{"variant": "G6A G52A G68C", "yeast fitness": 0.609}
{"variant": "G6C A15C C46A", "yeast fitness": 0.504}
{"variant": "G6A G48C G63C", "yeast fitness": 0.667}
{"variant": "G6C A14C C29U C34G C46U C66A G68C", "yeast fitness": "≤ 0.5"}
{"variant": "G6A C11A U19A A69U", "yeast fitness": 0.577}
{"variant": "G6A C27G G38C A65C", "yeast fitness": 0.595}
{"variant": "G6A C11U G23A C46A C55A", "yeast fitness": "≤ 0.5"}
{"variant": "G6C A21U A36C A57G", "yeast fitness": "≤ 0.5"}
{"variant": "G6C A15U", "yeast fitness": 0.738}
{"variant": "G6C A15G", "yeast fitness": 0.808}
{"variant": "G6A A57G", "yeast fitness": 0.929}
{"variant": "G6A A57C", "yeast fitness": 0.627}
{"variant": "G6A A57U", "yeast fitness": 0.629}
{"variant": "G6A C11U G68A", "yeast fitness": "≤ 0.5"}
{"variant": "G6A C33G G48A U54C C66G A70C", "yeast fitness": "≤ 0.5"}
{"variant": "G6A G17C G18C A45G G58A", "yeast fitness": "≤ 0.5"}
{"variant": "G6A G51C", "yeast fitness": 0.595}
{"variant": "G6A G51A", "yeast fitness": 0.83}
{"variant": "G6C A21U C61G A69C", "yeast fitness": "≤ 0.5"}
{"variant": "G6C A14C C31G A42U A43G", "yeast fitness": "≤ 0.5"}
{"variant": "G6A C29G A65U", "yeast fitness": "≤ 0.5"}
{"variant": "G6A G9C G44C", "yeast fitness": 0.605}
{"variant": "G6C A14U A70C", "yeast fitness": 0.591}
{"variant": "G6A U35A G67C", "yeast fitness": "≤ 0.5"}
{"variant": "G6A U16A C33G A36U", "yeast fitness": "≤ 0.5"}
{"variant": "G6A G23A C24G G44A", "yeast fitness": "≤ 0.5"}
{"variant": "G6A C11U C49G C62U", "yeast fitness": "≤ 0.5"}
{"variant": "G6A U19C U28G U32A G38C", "yeast fitness": "≤ 0.5"}
{"variant": "G6A C33G C34G C60A A69U", "yeast fitness": "≤ 0.5"}
{"variant": "G6A U47A A57U", "yeast fitness": "≤ 0.5"}
{"variant": "G6A G10C A20G C22U G38C C61G", "yeast fitness": "≤ 0.5"}
{"variant": "G6A G23C A37U A57G A65C A70U", "yeast fitness": "≤ 0.5"}
{"variant": "G6A U28A C30A", "yeast fitness": "≤ 0.5"}
{"variant": "G6A C24U C61G C62U C66U A69U", "yeast fitness": "≤ 0.5"}
{"variant": "G6A A69C", "yeast fitness": 0.866}
{"variant": "G6C A20C A40G A42U C60G", "yeast fitness": "≤ 0.5"}
{"variant": "G6A U26A C30G U59C", "yeast fitness": "≤ 0.5"}
{"variant": "G6C A14G U35G", "yeast fitness": 0.605}
{"variant": "G6A C31A A37C", "yeast fitness": "≤ 0.5"}
{"variant": "G6A U8C G10A U19C G41A U47C", "yeast fitness": "≤ 0.5"}
{"variant": "G6A C27G A45G", "yeast fitness": 0.521}
{"variant": "G6A G12C A36C", "yeast fitness": "≤ 0.5"}
{"variant": "G6A G44C G50C A57G", "yeast fitness": "≤ 0.5"}
{"variant": "G6A C60A G67C", "yeast fitness": 0.536}
{"variant": "G6A C29A U32C A42U G67A", "yeast fitness": "≤ 0.5"}
{"variant": "G6A U13G C27U C61G C66U", "yeast fitness": "≤ 0.5"}
{"variant": "G6A G12A A70U", "yeast fitness": 0.656}
{"variant": "G6A C30U U54A", "yeast fitness": "≤ 0.5"}
{"variant": "G6A C24U A40U A45U", "yeast fitness": "≤ 0.5"}
{"variant": "G6A G12C G18C G41A A43G G48A", "yeast fitness": "≤ 0.5"}
{"variant": "G6A U8C G10C", "yeast fitness": "≤ 0.5"}
{"variant": "G6A G10C", "yeast fitness": 0.725}
{"variant": "G6A C24U G58A", "yeast fitness": 0.67}
{"variant": "G6A G52A G63A", "yeast fitness": "≤ 0.5"}
{"variant": "G6A U26G C30U G52A", "yeast fitness": "≤ 0.5"}
{"variant": "G6A C29U A42U A43U C55G", "yeast fitness": "≤ 0.5"}
{"variant": "G6A C24U U54G A65U", "yeast fitness": "≤ 0.5"}
